Measurements as given in ChEMBL document CHEMBL2375313, “Synthesis, in vitro antitumor evaluation and DNA-binding study of novel tetrahydroquinolines and some derived tricyclic and tetracyclic ring systems” (Eur J Med Chem, 2013).

Columns and labels:
Assay type in all cases: functional
[1] = system: OVCAR-5; assay: Cytotoxicity against human OVCAR5 cells assessed as growth inhibition at 10 uM after 48 hrs by sulphorhodamine B assay; conditions: OVCAR-5, 48 h, read-out: GI
Outline: (§1)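 NCI-60 one-dose screen per the NCI Drug Evaluation Branch protocol. Cells given a single 10 µM concentration with 48 h continuous exposure. Growth estimated by sulphorhodamine B protein assay. Result expressed as percentage growth inhibition relative to untreated growth.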

[2] = system: NCI-H23; assay: Cytotoxicity against human NCI-H23 cells assessed as growth inhibition at 10 uM after 48 hrs by sulphorhodamine B assay; conditions: NCI-H23, 48 h, read-out: GI; outline: as §1
[3] = system: SF-268; assay: Cytotoxicity against human SF268 cells assessed as growth inhibition at 10 uM after 48 hrs by sulphorhodamine B assay; conditions: SF-268, 48 h, read-out: GI; outline: as §1
[4] = system: LOX IMVI; assay: Cytotoxicity against human LOXIMVI cells assessed as growth inhibition at 10 uM after 48 hrs by sulphorhodamine B assay; conditions: read-out: GI; outline: as §1
[5] = system: RPMI-8226; assay: Cytotoxicity against human RPMI8226 cells assessed as growth inhibition at 10 uM after 48 hrs by sulphorhodamine B assay; conditions: RPMI-8226, 48 h, read-out: GI; outline: as §1
[6] = system: MDA-MB-435; assay: Cytotoxicity against human MDA-MB-435 cells assessed as growth inhibition at 10 uM after 48 hrs by sulphorhodamine B assay; conditions: MDA-MB-435, 48 h, read-out: GI; outline: as §1
[7] = system: UO-31; assay: Cytotoxicity against human UO31 cells assessed as growth inhibition at 10 uM after 48 hrs by sulphorhodamine B assay; conditions: UO-31, 48 h, read-out: GI; outline: as §1
[8] = system: SK-OV-3; assay: Cytotoxicity against human SKOV3 cells assessed as growth inhibition at 10 uM after 48 hrs by sulphorhodamine B assay; conditions: SK-OV-3, 48 h, read-out: GI; outline: as §1
[9] = system: Hs-578T; assay: Cytotoxicity against human Hs578T cells assessed as growth inhibition at 10 uM after 48 hrs by sulphorhodamine B assay; conditions: read-out: GI; outline: as §1
[10] = system: MDA-MB-468; assay: Cytotoxicity against human MDA-MB-468 cells assessed as growth inhibition at 10 uM after 48 hrs by sulphorhodamine B assay; conditions: MDA-MB-468, 48 h, read-out: GI; outline: as §1
[11] = system: HOP-92; assay: Cytotoxicity against human HOP92 cells assessed as growth inhibition at 10 uM after 48 hrs by sulphorhodamine B assay; conditions: HOP-92, 48 h, read-out: GI; outline: as §1
[12] = system: HCT-116; assay: Cytotoxicity against human HCT116 cells assessed as growth inhibition at 10 uM after 48 hrs by sulphorhodamine B assay; conditions: HCT-116, 48 h, read-out: GI; outline: as §1
[13] = system: CCRF-CEM; assay: Cytotoxicity against human CCRF-CEM cells assessed as growth inhibition at 10 uM after 48 hrs by sulphorhodamine B assay; conditions: read-out: GI; outline: as §1
[14] = system: MOLT-4; assay: Cytotoxicity against human MOLT4 cells assessed as growth inhibition at 10 uM after 48 hrs by sulphorhodamine B assay; conditions: MOLT-4, 48 h, read-out: GI; outline: as §1
[15] = system: CAKI-1; assay: Cytotoxicity against human Caki1 cells assessed as growth inhibition at 10 uM after 48 hrs by sulphorhodamine B assay; conditions: CAKI-1, 48 h, read-out: GI; outline: as §1
[16] = system: NCI/ADR-RES; assay: Cytotoxicity against human NCI/ADR-RES cells assessed as growth inhibition at 10 uM after 48 hrs by sulphorhodamine B assay; conditions: read-out: GI; outline: as §1
[17] = system: SNB-19; assay: Cytotoxicity against human SNB19 cells assessed as growth inhibition at 10 uM after 48 hrs by sulphorhodamine B assay; conditions: SNB-19, 48 h, read-out: GI; outline: as §1
[18] = system: A549; assay: Cytotoxicity against human A549 cells assessed as growth inhibition at 10 uM after 48 hrs by sulphorhodamine B assay; conditions: A549, 48 h, read-out: GI; outline: as §1
[19] = system: DU-145; assay: Cytotoxicity against human DU145 cells assessed as growth inhibition at 10 uM after 48 hrs by sulphorhodamine B assay; conditions: DU-145, 48 h, read-out: GI; outline: as §1
[20] = system: NCI-H522; assay: Cytotoxicity against human NCI-H522 cells assessed as growth inhibition at 10 uM after 48 hrs by sulphorhodamine B assay; conditions: NCI-H522, 48 h, read-out: GI; outline: as §1
[21] = system: M14; assay: Cytotoxicity against human M14 cells assessed as growth inhibition at 10 uM after 48 hrs by sulphorhodamine B assay; conditions: M14, 48 h, read-out: GI; outline: as §1
[22] = system: SK-MEL-5; assay: Cytotoxicity against human SK-MEL-5 cells assessed as growth inhibition at 10 uM after 48 hrs by sulphorhodamine B assay; conditions: SK-MEL-5, 48 h, read-out: GI; outline: as §1
[23] = system: IGROV-1; assay: Cytotoxicity against human IGROV1 cells assessed as growth inhibition at 10 uM after 48 hrs by sulphorhodamine B assay; conditions: IGROV-1, 48 h, read-out: GI; outline: as §1
[24] = system: PC-3; assay: Cytotoxicity against human PC3 cells assessed as growth inhibition at 10 uM after 48 hrs by sulphorhodamine B assay; conditions: PC-3, 48 h, read-out: GI; outline: as §1
[25] = system: HL-60(TB); assay: Cytotoxicity against human HL-60(TB) cells assessed as growth inhibition at 10 uM after 48 hrs by sulphorhodamine B assay; conditions: HL-60, 48 h, read-out: GI
Outline: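 NCI-60 one-dose primary screen run to the Drug Evaluation Branch protocol. Cells are exposed to a single 10 µM concentration for 48 h continuously, and growth is read by SRB protein assay. Data are reported as percent growth of treated cells, expressed as % growth inhibition.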

[26] = system: HCT-15; assay: Cytotoxicity against human HCT15 cells assessed as growth inhibition at 10 uM after 48 hrs by sulphorhodamine B assay; conditions: HCT-15, 48 h, read-out: GI; outline: as §1
[27] = system: UACC-62; assay: Cytotoxicity against human UACC62 cells assessed as growth inhibition at 10 uM after 48 hrs by sulphorhodamine B assay; conditions: UACC-62, 48 h, read-out: GI; outline: as §1
[28] = system: MCF7; assay: Cytotoxicity against human MCF7 cells assessed as growth inhibition at 10 uM after 48 hrs by sulphorhodamine B assay; conditions: MCF7, 48 h, read-out: GI; outline: as §1
[29] = system: SNB-75; assay: Cytotoxicity against human SNB75 cells assessed as growth inhibition at 10 uM after 48 hrs by sulphorhodamine B assay; conditions: SNB-75, 48 h, read-out: GI; outline: as §1
[30] = system: ACHN; assay: Cytotoxicity against human ACHN cells assessed as growth inhibition at 10 uM after 48 hrs by sulphorhodamine B assay; conditions: read-out: GI; outline: as §1
[31] = system: SK-MEL-2; assay: Cytotoxicity against human SK-MEL-2 cells assessed as growth inhibition at 10 uM after 48 hrs by sulphorhodamine B assay; conditions: SK-MEL-2, 48 h, read-out: GI; outline: as §1
[32] = system: HT-29; assay: Cytotoxicity against human HT-29 cells assessed as growth inhibition at 10 uM after 48 hrs by sulphorhodamine B assay; conditions: HT-29, 48 h, read-out: GI; outline: as §1
[33] = system: SF-295; assay: Cytotoxicity against human SF295 cells assessed as growth inhibition at 10 uM after 48 hrs by sulphorhodamine B assay; conditions: SF-295, 48 h, read-out: GI; outline: as §1
[34] = system: RXF 393; assay: Cytotoxicity against human RXF393 cells assessed as growth inhibition at 10 uM after 48 hrs by sulphorhodamine B assay; conditions: RXF 393, 48 h, read-out: GI; outline: as §1
[35] = system: OVCAR-4; assay: Cytotoxicity against human OVCAR4 cells assessed as growth inhibition at 10 uM after 48 hrs by sulphorhodamine B assay; conditions: OVCAR-4, 48 h, read-out: GI; outline: as §1
[36] = system: U-251; assay: Cytotoxicity against human U251 cells assessed as growth inhibition at 10 uM after 48 hrs by sulphorhodamine B assay; conditions: U-251, 48 h, read-out: GI; outline: as §1
[37] = Cytotoxicity against human EKVX cells assessed as growth inhibition at 10 uM after 48 hrs by sulphorhodamine B assay; conditions: read-out: GI; outline: as §1
[38] = system: A498; assay: Cytotoxicity against human A498 cells assessed as growth inhibition at 10 uM after 48 hrs by sulphorhodamine B assay; conditions: A498, 48 h, read-out: GI; outline: as §1
[39] = system: SR; assay: Cytotoxicity against human SR cells assessed as growth inhibition at 10 uM after 48 hrs by sulphorhodamine B assay; conditions: read-out: GI; outline: as §1
[40] = system: K562; assay: Cytotoxicity against human K562 cells assessed as growth inhibition at 10 uM after 48 hrs by sulphorhodamine B assay; conditions: K562, 48 h, read-out: GI; outline: as §1
[41] = system: T47D; assay: Cytotoxicity against human T47D cells assessed as growth inhibition at 10 uM after 48 hrs by sulphorhodamine B assay; conditions: read-out: GI; outline: as §1

## CC1CCCc2c1nc(N)c(C#N)c2-c1ccc(Cl)cc1 (stereo unspecified)
[1]
  inhibition of growth at 10 µM: < 10%
[2]
  inhibition of growth at 10 µM: < 10%
[3]
  inhibition of growth at 10 µM: 11.3%
[4]
  inhibition of growth at 10 µM: < 10%
[5]
  inhibition of growth at 10 µM: 18.2%
[6]
  inhibition of growth at 10 µM: < 10%
[7]
  inhibition of growth at 10 µM: < 10%
[8]
  inhibition of growth at 10 µM: < 10%
[9]
  inhibition of growth at 10 µM: 25%
[10]
  inhibition of growth at 10 µM: 36.5%
[11]
  inhibition of growth at 10 µM: 10%
[12]
  inhibition of growth at 10 µM: < 10%
[13]
  inhibition of growth at 10 µM: 13.3%
[14]
  inhibition of growth at 10 µM: < 10%
[15]
  inhibition of growth at 10 µM: < 10%
[16]
  inhibition of growth at 10 µM: < 10%
[17]
  inhibition of growth at 10 µM: 20.5%
[18]
  inhibition of growth at 10 µM: < 10%
[19]
  inhibition of growth at 10 µM: < 10%
[20]
  inhibition of growth at 10 µM: < 10%
[21]
  inhibition of growth at 10 µM: < 10%
[22]
  inhibition of growth at 10 µM: < 10%
[23]
  inhibition of growth at 10 µM: < 10%
[24]
  inhibition of growth at 10 µM: < 10%
[25]
  inhibition of growth at 10 µM: < 10%
[26]
  inhibition of growth at 10 µM: < 10%
[27]
  inhibition of growth at 10 µM: 24.2%
[28]
  inhibition of growth at 10 µM: 31.5%
[29]
  inhibition of growth at 10 µM: 26.8%
[30]
  inhibition of growth at 10 µM: < 10%
[31]
  inhibition of growth at 10 µM: 15%
[32]
  inhibition of growth at 10 µM: < 10%
[33]
  inhibition of growth at 10 µM: < 10%
[34]
  inhibition of growth at 10 µM: < 10%
[35]
  inhibition of growth at 10 µM: 10.1%
[36]
  inhibition of growth at 10 µM: < 10%
[37]
  inhibition of growth at 10 µM: 39.5%
[38]
  inhibition of growth at 10 µM: 21.7%
[39]
  inhibition of growth at 10 µM: < 10%
[40]
  inhibition of growth at 10 µM: 11.8%
[41]
  inhibition of growth at 10 µM: 17.2%
